Assay outcomes (PubChem)
Hits are enriched below; roughly 3% of the tested compounds scored in any of these assays.
S1P3 agonist = agonists of human S1P3 receptor; Q99500; S1P3 NFAT-BLA reporter cells, agonism, FRET ratio; relative to 1 µM S1P, basal subtracted; activation, % at 4.5 µM; 60,000 tested, 0.1% active;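 active = activation above the screen-wide mean plus 3 SD, cut at about 4.5% in these data, passing the limit was not always enough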
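Material: Human S1P3 NFAT-BLA reporter CHO cells | Incubation: Overnight plating, 4 h compound 37 °C, 2 h substrate RT | Signal: FRET β-lactamase substrate fluorescence, excitation 405 nm, 460/535 nm emission ratio, background-subtracted | Compound: 4.5 µM final, single dose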
5HT1a ag = agonists of human 5-HT1a serotonin receptor; CHO 5-HT1a Ga15 NFAT-bla reporter, FRET ratio; 0% basal, 100% maximal reference agonist; activation, % at 10 µM; 65,000 tested, 0.56% active; AID 567;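 active = activation above the screen-wide mean activation plus 3 SD, cut at about 19% in these data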
S1P1 ag pot = activates or potentiates agonism at human S1P1 receptor. activation, % at 9.5 µM. S1P1 CRE-bla cells, forskolin, beta-lactamase FRET, potentiator mode; S1P1 agonist co-added at EC20, 2 nM; 100% = saturating reference agonist, 0% = basal. 56,000 tested, 0.57% active. P21453;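 active = activation above a cutoff set at the mean activation of all tested compounds plus 3 SD, cut at about 54% in these data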;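 also: forskolin at 4 µM as EC80 and the EC20 agonist is SEW2871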
5HT1a antag = blocks the human serotonin 5-HT1a receptor. P08908. CHO 5-HT1a Ga15 NFAT-bla reporter, antagonist mode. inhibition, % at 10 µM. 62,000 tested, 0.68% active. AID 612;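 active = inhibition above the mean of all tested compounds plus 3 SD, cut at about 43% in these data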;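 also: receptor stimulated by 5-CT agonist at 100 nM near EC80; beta-lactamase reporter measured by ratiometric fluorescence of a cleavable substrate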
HTR1E antagonist = blocks the human 5-HT1E serotonin receptor; 65,000 tested, 0.99% active; inhibition, % at 6 µM; P28566; AID 571; CHO 5-HT1E Ga15 NFAT-bla reporter, FRET, antagonist;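 active = inhibition above a set limit, the mean inhibition across every tested compound plus 3 SD, cut at about 29% in these data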;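 also: signal is the 460 over 535 nm emission ratio of beta-lactamase substrate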
Target sequence (P28566 whole entry, looked up): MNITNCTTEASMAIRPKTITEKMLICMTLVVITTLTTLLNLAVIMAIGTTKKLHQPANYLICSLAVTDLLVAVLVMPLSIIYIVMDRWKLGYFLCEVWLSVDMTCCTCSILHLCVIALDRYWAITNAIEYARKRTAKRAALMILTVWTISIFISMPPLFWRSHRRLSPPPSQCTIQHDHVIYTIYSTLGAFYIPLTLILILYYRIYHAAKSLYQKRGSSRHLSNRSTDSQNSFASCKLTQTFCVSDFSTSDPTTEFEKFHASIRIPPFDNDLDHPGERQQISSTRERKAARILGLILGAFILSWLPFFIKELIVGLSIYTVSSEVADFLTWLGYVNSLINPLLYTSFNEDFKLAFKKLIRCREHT
5HT1E ag = activates the human 5-HT1E serotonin receptor. CHO 5-HT1E Ga15 NFAT-bla reporter, FRET; 0% DMSO wells, 100% control agonist wells. activation, % at 6 µM. 65,000 tested, 0.69% active. P28566;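 active = activation above a set limit, the screen-wide mean activation plus 3 SD, cut at about 8.5% in these data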
Of the large screens only hits and unclear results are named; the others gave an inactive call.

Clc1cccc(-c2nnc(SCc3nc4ccccc4[nH]3)n2Cc2ccco2)c1	none
CCOC(=O)N1CCC(NC(=O)c2cc3c(-c4ccccc4F)nn(C)c3s2)CC1	none
Cc1nn(Cc2ccc(Cl)c(Cl)c2)c(C)c1NC(=O)c1cc(-c2ccco2)on1	S1P1 ag pot 96
COC(=O)c1cnn2c(C)c(Cc3cccc(F)c3)c(C)nc12	HTR1E antagonist 29.9
COc1ccc(CNC(=O)c2ccc(=O)oc2)cc1OC	none
OCCN1CCN(c2ncnc3c2sc2nc(N4CCOCC4)c4c(c23)CCC4)CC1	none (no result: S1P3 agonist, S1P1 ag pot)
CCOC(=O)C1=C(N)Oc2cc(C)n(CCc3ccc(OC)c(OC)c3)c(=O)c2C1c1cccnc1 (stereo unspecified)	HTR1E antagonist 30.5
O=C(c1cccn2c(=O)c3ccc(Cl)cc3nc12)N1CCN(Cc2ccc3c(c2)OCO3)CC1	none (no result: S1P3 agonist, S1P1 ag pot)
COc1ccc(OC)c(C(=O)CN2C(=O)NC(C)(c3ccccc3)C2=O)c1 (stereo unspecified)	5HT1a ag 161.0
COc1ccc(-c2ccc(SCC(=O)N3CCCC3)nn2)cc1OC	HTR1E antagonist 30.4
COC(=O)c1ccc(C)c(NS(=O)(=O)c2ccc3c(c2)OCCO3)c1	HTR1E antagonist 60.2
Cc1ccc(O)c(-c2cc(-c3ccccc3C)[nH]n2)c1	5HT1a antag 44 (no result: S1P1 ag pot)
Cc1cccc2cc3c(nc12)SC(=NCC1CCCO1)N(Cc1ccco1)C3 (stereo unspecified)	5HT1a antag 57, HTR1E antagonist 32
Cc1nc(N2CCN(c3ccccc3)CC2)c2c3c(sc2n1)CCC3	none
CCOc1ccc(-c2nc(-c3ccccc3C)no2)cc1	S1P1 ag pot 109.5
c1ccc(CCCNc2ncnc3nc[nH]c23)cc1	none
O=C(NCCc1ccc(Cl)cc1)c1ncn[nH]1	5HT1E ag 10
CCCCOCCCn1c(-c2ccco2)nc2nc3ccccc3nc21	none
COCCNC(=O)c1ccc2c(c1)nc(C)n2-c1cc(OC)c(OC)c(OC)c1	none
C[C@H]1C[C@@H]2[C@H]([C@@H](O)C[C@@]3(C)[C@H]2CC[C@]3(O)C(=O)CO)[C@@]2(C)C=CC(=O)C=C12	none (no result: 5HT1a antag)
CC(=O)N1CCc2cc(C(=O)CN3CCN(c4cccc(Cl)c4)CC3)ccc21	5HT1E ag 26
CCCOC(=O)c1ccc(OCC(O)Cn2c(C)nc3ccccc32)cc1 (stereo unspecified)	S1P1 ag pot 95.0
COCCn1c(=O)[nH]c2cc(C(=O)NCCCN3CCN(c4ccc(F)cc4)CC3)ccc2c1=O	none (no result: S1P3 agonist, S1P1 ag pot)
C=CCc1ccccc1OCC(O)CN1CCN(c2ccccc2OC)CC1 (stereo unspecified)	5HT1a antag 91.3 (no result: S1P3 agonist, S1P1 ag pot)
O=C(NCc1cccs1)C1CCN(c2ccc(S(=O)(=O)N3CCOCC3)cc2Cl)CC1	HTR1E antagonist 40
CC(=O)C(Sc1nn(C)c(=S)s1)C(=O)Nc1ccccc1 (stereo unspecified)	none
CC1=CCC2C(=O)N(c3ccc(Br)cc3C)C(=O)C2C1 (stereo unspecified)	none
O=C(Nc1nccs1)c1ccc(S(=O)(=O)NCC2CCCCC2)cc1	S1P1 ag pot 53.0
COc1cccc(N2CCN(c3ncnc4c3[nH]c3ccc(F)cc34)CC2C)c1 (stereo unspecified)	S1P1 ag pot 115, HTR1E antagonist 104 (no result: 5HT1a antag)
COc1cccc(C(=O)Nc2ccc(C(=O)O)cc2)c1	none
CCOc1ccc2[nH]c(=O)c(CN(Cc3cccs3)Cc3nnnn3C(C)(C)CC)cc2c1	5HT1E ag 9.5
COCCCn1c(=N)c(C(=O)NCC2CCCO2)cc2c(=O)n3ccccc3nc21 (stereo unspecified)	5HT1a ag 21.1
CCOC(=O)c1c(NC(=O)CSc2nnnn2CC)sc(C)c1C	none
Cc1nn(Cc2ccc(Cl)cc2)c(C)c1NC(=O)c1cc(-c2ccco2)on1	none
O=C(CN(C(=O)CNC(=O)c1ccco1)c1ccc(Cl)c(Cl)c1)NC1CCCCC1	none
CCOC(=O)C1CCCN(C(=O)c2cc3c(-c4cccc(OC)c4)nn(C)c3s2)C1 (stereo unspecified)	none
COc1ccc(Cn2c(CCC(=O)NCc3ccco3)nc3cccnc32)cc1	none
CSc1ncccc1C(=O)OCc1ccccc1	none
CCn1c(SC(C)C(=O)OC)nnc1-c1c[nH]c2ccccc12 (stereo unspecified)	none
CCOc1cc(C)c(Cl)cc1S(=O)(=O)NCC1CCCO1 (stereo unspecified)	HTR1E antagonist 31
Cc1nc(COC(=O)c2c(C)nn(-c3ccccc3)c2C)cs1	none
C=CCOC(=O)c1[nH]c2c(c1C)C(=O)CC(c1ccco1)C2 (stereo unspecified)	5HT1a antag 51, HTR1E antagonist 76
COc1nc(NCCc2ccc(OC)c(OC)c2)nc(OC)n1	none
CN1CCN(S(=O)(=O)c2ccc(NC(=O)c3ccc(Br)s3)cc2)CC1	none
O=C(Nc1nnc(C2CC2)o1)c1ccc(S(=O)(=O)N2CCCc3ccccc32)cc1	none
Cc1ccc(CNC(=O)c2cc3c(=O)n4cccc(C)c4nc3n(CC3CCCO3)c2=N)cc1 (stereo unspecified)	none
Cc1ccc(S(=O)(=O)C(C#N)c2nc3ccccc3nc2N2CCCCC2)cc1 (stereo unspecified)	none (no result: S1P3 agonist, S1P1 ag pot)
Cc1c(CN2CCN(c3cccc(C(F)(F)F)c3)CC2)c(=O)n(-c2ccccc2)n1C	5HT1E ag 60.3
Clc1ccc(CCNc2ncnc3nc[nH]c23)cc1	S1P1 ag pot 85.1
COC(=O)C1=COC(C)C2CN3CCc4c([nH]c5ccccc45)C3CC12 (stereo unspecified)	5HT1a ag 20.3
CC(O)Cn1cnc2c1c(=O)n(C)c(=O)n2C (stereo unspecified)	none (no result: 5HT1a antag)
O=C(O)c1ccccc1C(=O)N1CCN(c2cccc(Cl)c2)CC1	5HT1E ag 45.0
CC1c2[nH]c3ccccc3c2CCN1C(=O)Nc1ccccc1 (stereo unspecified)	none
Cc1ccc2[nH]c(=O)c(CN(Cc3ccco3)C(=O)c3ccncc3)cc2c1	none
COCCCn1c(=N)c(C(=O)NCC2CCCO2)cc2c(=O)n3cccc(C)c3nc21 (stereo unspecified)	none
Clc1ccc(C(c2nnnn2C2CCCC2)N2CCSCC2)cc1 (stereo unspecified)	5HT1a antag 50
O=C(CN(C(=O)CSc1nnc(COc2ccccc2)o1)c1ccc(F)cc1)NC1CCCC1	5HT1a ag 39.7
C/C=C/COC(=O)c1[nH]c2c(c1C)C(=O)CC(c1ccco1)C2 (stereo unspecified)	5HT1a antag 64, HTR1E antagonist 78
COCCOC(=O)C1=C(C)N=C2SCCC(=O)N2C1c1cc(Br)ccc1OC (stereo unspecified)	none
CCOc1ccccc1NC(=O)CSc1nccn1-c1ccccc1	none
Brc1ccc2[nH]c3nc(SCCN4CCOCC4)nnc3c2c1	HTR1E antagonist 35.7
CC(C)c1ncc(C(O)c2cccc3ccccc23)n1C (stereo unspecified)	none (no result: S1P1 ag pot)
COC(=O)c1cc2sc(Cl)cc2n1CC(=O)Nc1cccc(SC)c1	5HT1a antag 48.0
O=C(NCCc1c[nH]c2ccccc12)c1c(Cl)nc2sccn12	HTR1E antagonist 33.3 (no result: S1P3 agonist, S1P1 ag pot)
COc1ccc(C(O)C(CN2CCOCC2)c2ccccc2)cc1F (stereo unspecified)	none
Fc1ccccc1COc1ccc(/C=N/n2cnnc2)cc1	S1P1 ag pot 87.9
